The results in this text go back to ChEMBL document CHEMBL1137693, “Antiamoebic coumarins from the root bark of Adina cordifolia and their new thiosemicarbazone derivatives” (Eur J Med Chem, 2009).

The nature of this series: Cytotoxicity against rat H9c2 cells assessed as cell viability at 3.125 to 200 ug/ml after 48 hrs by MTT assay. In kind it is cell-based. To be noted: read-out: Activity. Put shortly: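 Rat H9c2 cardiac myoblasts maintained in high-glucose DMEM with 10% heat-inactivated FBS and antibiotics at 37 °C, 5% CO₂. Subconfluent cells exposed 48 h to 3.125–200 μg/ml. MTT (5 mg/ml) added for 45 min at 37 °C; formazan dissolved in acid isopropanol, absorbance read at 570 nm (reference 655 nm). Viability relative to untreated controls; triplicate.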
Background: Tetrazolium dyes change colour on reduction, which living cells bring about.

Bounds are passed on as bounds.

Consider `C/C(=N\NC(=S)N1CCC(Cc2ccccc2)CC1)c1c(O)ccc2ccc(=O)oc12`, for which the viability at 48 h was over 80%. Under `C/C(=N\NC(=S)NC12CC3CC(CC(C3)C1)C2)c1c(O)ccc2ccc(=O)oc12` stands over 80%; under `C/C(=N\NC(=S)NCc1ccccc1)c1c(O)ccc2ccc(=O)oc12`, over 80%.
